FXIa inh: factor XIa (human) inhibition; P03951; purified FXIa, Boc-Glu-Ala-Arg-AMC fluorogenic substrate; inhibition, % at 5 µM; hit rate 0.14% among 220,000;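 active = inhibition of at least 40%; inactive = inhibition below 40%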;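 also: fluorescence of freed AMC excited at 355 nm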
FXIIa inh: blocks human coagulation factor XIIa protease activity; P00748; purified FXIIa, Boc-QGR-AMC fluorogenic substrate, 2 h; inhibition, % at 5 µM; hit rate 0.3% among 220,000; in the data active = inhibition above about 40%
KLK5 inh: inhibitors of human kallikrein 5 | Q9Y337 | recombinant hK5, fluorogenic AMC substrate cleavage | inhibition, % at 5 µM | hit rate 0.59% among 210,000;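 active = inhibition of 40% or more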
Target sequence (Q9Y337 67-293 limits assumed): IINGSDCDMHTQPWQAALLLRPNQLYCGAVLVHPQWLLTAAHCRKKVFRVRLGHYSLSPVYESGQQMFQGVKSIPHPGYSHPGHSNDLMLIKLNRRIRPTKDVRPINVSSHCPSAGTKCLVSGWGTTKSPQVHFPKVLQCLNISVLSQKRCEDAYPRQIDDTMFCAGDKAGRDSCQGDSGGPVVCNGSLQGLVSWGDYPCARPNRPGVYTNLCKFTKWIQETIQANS
Rce1 inh: yeast Ras-converting enzyme inhibition. Q03530. yeast membranes, quenched prenylated peptide cleavage fluorescence. calls only. hit rate 0.27% among 290,000. AID 2563;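 active = fall in fluorescence gain of 50% or more versus controls, with final raw signal at or below 3038400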
Target sequence (Q03530 whole entry, looked up): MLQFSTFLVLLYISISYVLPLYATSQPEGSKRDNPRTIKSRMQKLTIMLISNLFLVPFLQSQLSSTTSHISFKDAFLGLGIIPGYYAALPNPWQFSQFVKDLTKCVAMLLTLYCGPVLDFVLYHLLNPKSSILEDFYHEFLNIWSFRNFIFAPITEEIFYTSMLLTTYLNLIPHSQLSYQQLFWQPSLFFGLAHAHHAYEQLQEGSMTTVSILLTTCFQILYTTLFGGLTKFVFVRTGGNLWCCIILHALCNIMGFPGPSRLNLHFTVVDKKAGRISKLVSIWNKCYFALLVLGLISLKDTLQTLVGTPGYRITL
Thrombin inh: inhibitors of human thrombin. alpha-thrombin, Boc-VPR-AMC fluorogenic substrate cleavage. inhibition, % at 5 µM. AID 1046. hit rate 0.26% among 220,000;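 active = inhibition at or above 40%; inactive = inhibition below 40%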
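Material: Human alpha-thrombin protein | Buffer or medium: pH 7.5 Tris-saline with Tween 20 | Reagent: Boc-VPR-AMC substrate, 15 µM final | Schedule: Reaction at ambient temperature | Detection: AMC fluorescence at 355 nm excitation and 460 nm emission | Evaluation: Percent inhibition scaled between no-compound controls and no-enzyme blanks | Controls: no-compound enzyme wells and no-enzyme blanks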
Fh CTSL1 inh: cathepsin L1 inhibition, PFM18AAP counter-screen | AID 1906 | hit rate 0.49% among 300,000 | recombinant F. hepatica cathepsin L1, Z-Leu-Arg-MCA fluorescence | inhibition, % at 5.96 µM;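 active = inhibition above the mean of all tested compounds plus 3 SD, set per screening campaign, cut at about 17% in these data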
Hits are given with their value; - = inactive; . = no result shown; + = active, no number. Sampled rows, rich in hits. Any-hit rate of the full collection: about 1.4%.

SMILES | FXIa inh | FXIIa inh | KLK5 inh | Rce1 inh | Thrombin inh | Fh CTSL1 inh
CCCCCOCC1CC(C/C(C)=N/NC(N)=S)C(=O)O1 (stereo unspecified) | - | - | - | - | - | 17.6
N#CCCN(Cc1ccccc1)C(=O)c1nccnc1C(=O)O | . | . | . | - | . | -
CN(C)CCNc1ncnc2oc(-c3ccccc3)c(-c3ccccc3)c12 | . | . | . | + | . | .
COCCCN1CC(=O)N2C(c3cccc(OC)c3OC)c3[nH]c4ccccc4c3C[C@H]2C1=O (stereo partly specified) | . | . | . | - | . | -
O=C1CC(N2CCC(c3nc4ccccc4o3)CC2)C(=O)N1c1ccc(F)cc1 (stereo unspecified) | - | - | - | - | - | -
CC(C)c1nc(SCc2c(F)cccc2Cl)c2c(=O)n(C)c(=O)n(C)c2n1 | - | - | 65.0 | - | - | -
CCOC(=O)C1CCCN(C(=O)c2cc(-c3ccc(C)cc3)on2)C1 (stereo unspecified) | - | - | - | - | - | -
Cc1ccc(O)c(-c2cc(-c3ccccc3C)[nH]n2)c1 | - | - | 50 | - | - | .
Cc1cnc(C(=O)NNC(=O)c2ccc(Br)cc2)cn1 | . | . | . | - | . | -
COc1ccc(S(=O)(=O)/N=C2\C=C(Nc3ccc(O)cc3)C(=O)c3ccccc32)cc1 | . | . | . | - | . | 92
OC[C@H]1OC(O)[C@H](O)[C@@H]1O (stereo partly specified) | . | . | . | . | . | -
O=C(N/N=C/c1ccc(OCc2cnc(Cl)s2)cc1)c1ccncc1 | - | 66 | - | - | 50 | -
CCOC(=O)N1CCC(Nc2ncnc3c2cnn3-c2ccc(C)cc2C)CC1 | - | - | 44 | - | - | -
COc1cc(Nc2ccc(S(N)(=O)=O)cc2)c([N+](=O)[O-])nc1[N+](=O)[O-] | . | . | . | - | . | -
O=C(CCl)Nc1c(C(=O)Nc2ccc3c(c2)OCCO3)oc2ccccc12 | . | . | . | - | . | 58.2
CCOc1ccc(C(=O)NCc2ccco2)cc1Cl | . | . | . | - | . | -
O=C(N/N=C/c1ccc(Br)o1)c1ccc2c(c1)OCCO2 | - | - | - | - | - | -
CC(C)(C)OC(=O)N[C@@H](Cc1ccccc1)c1nnc(SCC(N)=O)o1 | - | - | - | - | - | -
CCN(Cc1ccccc1)S(=O)(=O)c1ccc(C(=O)N(CCCN(C)C)c2nc3c(C)c(C)ccc3s2)cc1 | . | . | . | + | . | -
CC(=O)N(CN1C(=O)c2ccccc2C1=O)c1cccc(C)c1 | - | - | - | - | - | -
CCOc1cc(CNC2CCCC2)ccc1OCc1ccccc1Cl | - | - | - | + | - | -
CN(C)/C=C/C1=C([N+](=O)[O-])C(c2cccc([N+](=O)[O-])c2)NC(=O)N1 (stereo unspecified) | - | - | - | - | - | -
Cc1cc(C)c[n+](C2=C([O-])c3ccccc3C(=O)/C2=N\S(=O)(=O)c2cccs2)c1 | - | - | - | - | - | -
C=CCn1cc(C(=O)NCc2ccc3c(c2)OCO3)c(=O)c2cc(S(=O)(=O)N(CC)CC)ccc21 | - | - | - | - | 42 | .
O=C(COC(=O)c1ccc(Cl)nc1)c1ccc2c(c1)OCCO2 | - | - | - | - | - | -
SMILES | FXIa inh | FXIIa inh | KLK5 inh | Rce1 inh | Thrombin inh | Fh CTSL1 inh
CC(C)CC(NC(=O)C(COCc1ccccc1)NC(=O)OC(C)(C)C)C(=O)NN (stereo unspecified) | - | - | - | - | - | 18
CC(=O)NNC(=S)NC(=O)c1ccccc1 | - | 42 | - | - | 43 | -
CC(C)Cn1c(=O)c(CCC(=O)Nc2ccc(N3CCOCC3)cc2)nc2cc(Cl)ccc21 | . | . | . | - | . | -
CS(=O)(=O)NCCSCc1ccccc1 | - | - | - | - | - | 19
Cc1nn(C)cc1C(C)NC(=O)c1cc(COc2ccc(F)c(F)c2)on1 (stereo unspecified) | . | . | . | - | . | -
CCCCOC(=O)c1ccc(NC(=O)C(=O)NCc2ccccn2)cc1 | - | - | - | - | - | -
CCN(CCO)c1nc(N2CCCCC2)c2cnn(C)c2n1 | . | . | . | - | . | -
Cc1cc[n+](C2=C([O-])c3ccccc3C(=O)/C2=N\S(=O)(=O)c2cccs2)cc1C | - | - | - | - | - | 27
O=C(COC(=O)c1cccs1)c1ccccc1 | - | - | - | - | - | -
COc1ccc(CNc2nc(-c3cccnc3)nn2C(=O)C(C)C)cc1 | - | - | - | - | 99 | .
CCC1CCCCN1CCCNC(=O)CCC(=O)N1CC(C)Oc2ccccc21 (stereo unspecified) | . | . | . | - | . | -
COc1cc(C(=O)O/N=C2\C=CC(=O)C=C2C)cc(OC)c1OC | - | 41 | - | - | - | -
NC(=O)c1sc2nc(N3CCCCC3)c3c(c2c1N)CCCC3 | - | - | - | + | - | -
O=C(NC(=S)Nc1ccc2cn[nH]c2c1)c1ccccc1 | - | - | - | - | - | -
COc1ccc(CNc2nc(-c3cccnc3)nn2S(C)(=O)=O)cc1 | - | - | - | - | - | -
O=C1CC(N2CCC(c3nc4ccccc4o3)CC2)C(=O)N1c1ccc(Cl)c(C(F)(F)F)c1 (stereo unspecified) | 42 | - | - | - | - | -
COc1ccccc1N1CCN(CC(=O)Nc2nc(C)c(C(=O)N(C)C)s2)CC1 | . | . | . | - | . | -
COc1ccc(OCCCc2c(C)n[nH]c2C)cc1 | - | - | 54.7 | - | - | -
Cc1cc2nc(-c3cccc(NC(=O)c4ccc(Br)o4)c3C)oc2cc1C | - | - | - | - | - | 18
Cc1[nH]c2ccccc2c1C(=O)C(=O)N1CCN(c2ccccc2F)CC1 | . | . | . | - | . | -
COc1cccc(-c2ccc(-c3noc(-c4ccccc4F)n3)c(OC)n2)c1 | - | - | - | + | - | -
COc1ccc(CC(=O)Nc2ccccc2N2CCOCC2)cc1OC | - | - | - | - | - | -
O=C(CN1CCCCC1)N/N=C/c1cc2ccccc2nc1Cl | - | - | - | - | - | -
O=C(c1cc(S(=O)(=O)N2CCOCC2)ccc1Cl)N1CCC(Cc2ccccc2)CC1 | . | . | . | . | . | -
CCCSc1nc(C)cc(C)c1C(N)=O | - | - | - | - | - | -
CCOc1ncccc1C(=O)OCC(=O)Nc1ccc(C(N)=O)cc1 | - | 44.8 | 41.5 | - | - | -
CS(=O)(=O)Nc1ccccc1C(=O)Nc1cc(Cl)cc(Cl)c1 | - | - | - | - | - | -
CC(NC(=O)Nc1nnc(C(F)(F)F)s1)(C(F)(F)F)C(F)(F)F | - | 40 | - | - | - | -

Screening results: PubChem BioAssay, several laboratories
